Laboratory results from ChEMBL document CHEMBL4340573, “New pyrazolopyrimidine derivatives as Leishmania amazonensis arginase inhibitors” (Bioorg Med Chem, 2019).
Active and inactive are the calls of the source. The calls are words filed in the database; no cut-off is given here.

What was measured:
Arginase [1] = target: T1, Arginase (Leishmania amazonensis, UniProt O96394); experiment: Inhibition of recombinant Leishmania amazonensis arginase expressed in Escherichia coli using L-arginine as substrate
Summary of the method: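 Recombinant E. coli-expressed LaARG was run with L-arginine at 25, 50 and 100 mM separately. Inhibitor was 200 to 0.05 µM by 4-fold serial dilution, in triplicate in two independent experiments. IC50 came from nonlinear sigmoidal regression of log dose versus enzyme activity; reported IC50 values are at 50 mM substrate.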

[2] = target: Arginase (Leishmania amazonensis) (UniProt O96394); experiment: Inhibition of recombinant Leishmania amazonensis arginase expressed in Escherichia coli at 100 uM using L-arginine as substrate relative to control
Summary of the method: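 Recombinant LaARG was expressed in E. coli. Single-point screen: 100 µM compound with 50 mM L-arginine in 50 mM CHES, pH 9.5. DMSO stocks (70 mM) were diluted to 1 mM in deionized water before assay. Run in triplicate in two independent experiments.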

[3] = target: Arginase (Leishmania amazonensis) (UniProt O96394); experiment: Uncompetitive inhibition of recombinant Leishmania amazonensis arginase expressed in Escherichia coli assessed as dissociation constant for ternary complex enzyme-substrate-inhibitor using L-arginine as substrate by Dixon or Cornish-Bowden plot analysis
Summary of the method: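 Kinetics on recombinant LaARG used L-arginine at 25, 50 and 100 mM, each with three inhibitor concentrations. Points are the mean of three independent experiments run in duplicate. Mechanism came from linear-regression Dixon and Cornish-Bowden plots. Kis (ESI complex dissociation constant) was taken from the intersection of lines on the Cornish-Bowden plot.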

Leishmania amazonensis [4] = experiment: Antileishmanial activity against Leishmania amazonensis LTB0016 amastigotes assessed as induction of parasite morality at 30 uM incubated for 48 hrs by Alamar blue dye based assay relative to control; format: functional; details: LTB0016, 48 h
Summary of the method: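 Amastigotes purified by mechanical dissociation in RPMI from paw skin lesions of male Swiss Webster mice 30 days after subcutaneous infection with 10^6 amastigotes. Parasites at 10^6/well exposed 48 h at 32 °C, 5% CO2, with compound up to 30 µM (DMSO ≤0.6% final). Then 24 h with 10% AlamarBlue, OD read at 570-600 nm; pentamidine as reference.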

[5] = (§1) Cytotoxicity against Swiss mouse peritoneal macrophages assessed as reduction in cell viability incubated for 48 hrs by MTT assay; format: cell-based, Peritoneal macrophage; details: Swiss, peritoneal macrophages, read-out: LC50
Summary of the method: (§2)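 Peritoneal cells harvested in RPMI 96 h after 3% thioglycolate (1 mL) in male Swiss mice (18-20 g). Plated at 10^5 cells/well in RPMI 1640 with 10% FBS and 2 mM glutamine. After 24 h, exposed to compound up to 200 µM, 48 h, 37 °C, 5% CO2. MTT 0.45 mg/mL added for 4 h, OD at 570. LC50 derived; at least 2 runs in triplicate.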

Arginase [6] = target: T1, Arginase; experiment: Non-competitive inhibition of Leishmania amazonensis arginase using L-arginine as substrate incubated for 15 mins
[7] = target: Arginase (Leishmania amazonensis) (UniProt O96394); experiment: Competitive inhibition of recombinant Leishmania amazonensis arginase expressed in Escherichia coli using 25 to 100 mM L-arginine levels
Peritoneal macrophage = experiment: as §1; format: cell-based; details: peritoneal macrophage, 48 h; summary of the method: as §2
Leishmania amazonensis [8] = experiment: Antileishmanial activity against Leishmania amazonensis LTB0016 amastigotes assessed as induction of parasite morality incubated for 48 hrs by Alamar blue dye based assay relative to control; format: functional, organism-based; details: LTB0016, 48 h
Summary of the method: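 Free amastigotes (LTB0016) were purified by mechanical dissociation in RPMI from paw skin lesions of male Swiss Webster mice 30 days after s.c. infection with 10^6 amastigotes. Parasites at 10^6/well were exposed to compounds up to 30 µM for 48 h at 32 °C in 5% CO2. AlamarBlue (10%) was then added for 24 h at 32 °C and OD read at 570-600 nm. Final DMSO was ≤0.6%.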

| SMILES | IC50 (Arginase [1]) [µM] | inhibition [2] [%] | K [3] [µM] | mortality at 30 µM (Leishmania amazonensis [4]) [%] | CC50 at 48 h [5] [µM] | IC50 (Arginase [6]) [µM] | Ki (Arginase [6]) [µM] | inhibition [7] | LC50 (Peritoneal macrophage) | EC50 (Leishmania amazonensis [8]) [µM] |
| --- | --- | --- | --- | --- | --- | --- | --- | --- | --- | --- |
| Cc1cc(NNC(N)=S)n2nc(C(F)(F)F)nc2n1 | 16.5 | 81 | 17 | 20 to 30 | > 200 | 16.5 | 17 |  |  |  |
| NC(=S)NNc1ncnc2c1cnn2-c1ccc(C(F)(F)F)cc1 | 47 | 73.8 | 29 | 20 to 30 | > 200 |  |  | inactive |  |  |
| N#Cc1ccc(-n2ncc3c(NNC(N)=S)ncnc32)cc1 | 100 | 59.8 |  |  |  |  |  |  | Nd(Insoluble) |  |
| N=C(N)c1ccc(OCCCCCOc2ccc(C(=N)N)cc2)cc1 [PENTAMIDINE] |  |  |  |  | 17.2 |  |  |  |  | 0.8 |
| NC(=S)NNc1ncnc2c1cnn2-c1ccc(Cl)cc1 | > 100 | 46 |  | 20 to 30 | > 200 |  |  |  |  |  |
| NC(=S)NNc1ncnc2c1cnn2-c1ccc(F)cc1 | > 100 | 36.4 |  | 20 to 30 | > 200 |  |  |  |  |  |
| NC(=S)NNc1ncnc2c1cnn2-c1ccccc1 | 12 | 74.3 | 8.5 | 20 to 30 | > 200 |  |  | inactive |  |  |
| Cc1ccc(-n2ncc3c(NNC(N)=S)ncnc32)cc1 | > 100 | 42.2 |  |  |  |  |  |  | Nd(Insoluble) |  |
